For assay [1], the target named is T1, Receptor-type tyrosine-protein kinase FLT3 (Mus musculus) (UniProt Q00342).
T1 sequence (whole entry): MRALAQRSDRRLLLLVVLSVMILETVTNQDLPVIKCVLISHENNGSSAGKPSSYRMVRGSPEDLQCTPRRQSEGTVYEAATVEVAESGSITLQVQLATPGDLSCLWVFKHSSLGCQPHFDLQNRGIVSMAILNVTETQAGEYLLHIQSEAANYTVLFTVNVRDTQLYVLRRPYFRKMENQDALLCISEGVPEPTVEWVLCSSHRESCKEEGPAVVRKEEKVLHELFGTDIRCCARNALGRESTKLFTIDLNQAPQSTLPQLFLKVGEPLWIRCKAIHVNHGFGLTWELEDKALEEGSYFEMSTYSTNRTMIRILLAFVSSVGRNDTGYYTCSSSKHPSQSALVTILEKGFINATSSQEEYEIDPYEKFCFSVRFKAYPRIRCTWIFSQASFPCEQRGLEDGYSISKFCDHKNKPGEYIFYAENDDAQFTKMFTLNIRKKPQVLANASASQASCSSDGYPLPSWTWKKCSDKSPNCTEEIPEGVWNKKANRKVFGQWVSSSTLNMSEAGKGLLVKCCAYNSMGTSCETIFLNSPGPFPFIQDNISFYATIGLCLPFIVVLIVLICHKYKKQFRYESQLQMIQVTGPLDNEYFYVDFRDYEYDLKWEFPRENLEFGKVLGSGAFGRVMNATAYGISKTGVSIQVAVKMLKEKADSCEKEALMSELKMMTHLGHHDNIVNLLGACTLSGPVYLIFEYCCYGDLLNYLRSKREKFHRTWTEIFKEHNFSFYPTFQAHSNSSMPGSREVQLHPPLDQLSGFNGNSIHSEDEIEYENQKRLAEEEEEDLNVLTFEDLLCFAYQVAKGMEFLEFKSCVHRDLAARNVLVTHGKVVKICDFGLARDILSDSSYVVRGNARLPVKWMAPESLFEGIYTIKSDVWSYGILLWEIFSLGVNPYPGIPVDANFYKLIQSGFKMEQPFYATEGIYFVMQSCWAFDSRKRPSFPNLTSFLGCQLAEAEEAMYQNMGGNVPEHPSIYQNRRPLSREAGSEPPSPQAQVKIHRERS
The assay can be described thus: Inhibition of FLT3 in Balb/c mouse BMDCs assessed as suppression of FLT3L-induced pDC formation measured as lower right quadrant cells level treated on day 9 post 9 days of FLT3L-stimulation measured after 24 hrs by CD11c PerCP and CD45R/B220 FITC staining based flow cytometric analysis (reference value: 2.8%). On the set-up: scale not given: the % may be the effect or the level left. The method in brief:
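BALB/c bone marrow cells were cultured at 1×10^6/ml with FLT3L in supplemented RPMI-1640 for 9 days. Compound in DMSO or 0.1% DMSO was added on day 9 for 24 h. Cells were stained for 30 min with CD11c PerCP plus B220 FITC (pDC: CD11c+ B220+) or MHC II FITC (mDC: CD11c+ MHC II+), then analysed by flow cytometry. Three independent experiments.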

Assay [2] relates to BMDC. The assay can be described thus: Decrease in IFN-gamma level in Balb/c mouse BMDCs at 10 nM treated on day 9 post 9 days of FLT3L-stimulation measured after 12 hrs by ELISA. Format: functional, cell-based. The method in brief: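 BALB/c bone marrow cells were plated at 1×10^6/ml in RPMI-1640 with 10% FCS, 10^-4 M 2-ME, pyruvate, antibiotics and FLT3L for 9 days. On day 9, compound in DMSO or 0.1% DMSO was added. After 12 h, supernatant IFN-γ and IL-23 were measured by ELISA. Three independent experiments.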

The target of assay [3] is T1, Receptor-type tyrosine-protein kinase FLT3 (Mus musculus). The assay can be described thus: Inhibition of FLT3 in mouse BMDCs assessed as suppression of STAT5 phosphorylation at 10 and 100 nM treated on day 9 post 9 days of FLT3L-stimulation measured after 1 hr by Western blot analysis. The gist of the method: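 Bone marrow cells were cultured 9 days with FLT3L in supplemented RPMI-1640, then exposed to compound or 0.1% DMSO for 1 h on day 9. Whole cells were lysed and immunoblotted with rabbit antibodies to STAT3, STAT5, pSTAT3 and pSTAT5. Three independent experiments.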

The species named for assay [4] is Mus musculus. The experiment in a line: Antipsoriatic activity in K14-VEGF transgenic mouse model of psoriasis assessed as improvement of psoriatic symptoms at 0.05% applied tropically over lesion for continuous 21 days by macroscopic analysis relative to vehicle control. Format: functional, organism-based. The method in brief: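 Homozygous K14-VEGF mice, 3–4 months old, with moderate to serious psoriasis. Lesions smeared with cream with or without 0.05% compound for 3 weeks, then observed untreated for another 15 days. Head and neck photographed on days 0, 21 and 36 for macroscopic assessment.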

For assay [5], the species on record is Mus musculus. The assay can be described thus: Antipsoriatic activity in K14-VEGF transgenic mouse model of psoriasis assessed as reduction in focal parakeratinosis at 0.05% applied tropically over lesion for continuous 29 days by H and E staining method relative to vehicle control. It counts as functional, organism-based. The gist of the method:
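Homozygous K14-VEGF mice, 3–4 months old, with moderate to serious psoriasis; n=3 per group. Cream with 0.05% compound or vehicle cream smeared on lesions. Head and neck tissue sections taken after 29 days of treatment and HE-stained. Baker pathological score from 5 random fields, given as mean and SD. Epidermal thickness from 8 random fields, given as mean ± SEM.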

The species entered for assay [6] is Mus musculus. The experiment in a line: Antipsoriatic activity in K14-VEGF transgenic mouse model of psoriasis assessed as lower left quadrant DC cells expressing FLT3 and CD11c in psoriatic plaque lesion at 0.05% applied tropically over lesion for continuous 29 days by flow cytometric analysis (reference value: 72.7%). It counts as functional.
The species named for assay [7] is Mus musculus. The assay can be described thus: Antipsoriatic activity in K14-VEGF transgenic mouse model of psoriasis assessed as lower right quadrant DC cells expressing FLT3 and CD11c in psoriatic plaque lesion at 0.05% applied tropically over lesion for continuous 29 days by flow cytometric analysis (reference value: 8.88%). It counts as functional.
Assay [8] is filed under the species Mus musculus. The experiment in a line: Antipsoriatic activity in K14-VEGF transgenic mouse model of psoriasis assessed as upper left quadrant DC cells expressing FLT3 and CD11c in psoriatic plaque lesion at 0.05% applied tropically over lesion for continuous 29 days by flow cytometric analysis (reference value: 9.62%). It counts as functional.
Assay [9] is filed under the species Mus musculus. The experiment in a line: Antipsoriatic activity in K14-VEGF transgenic mouse model of psoriasis assessed as decrease in Th17 cell formation in lymph node at 0.05% applied tropically over lesion for 29 days by flow cytometric analysis relative to vehicle-treated control. Format: functional, organism-based. The method in brief: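 K14-VEGF mice were treated topically for 29 days with 0.05% cream or vehicle. Lymph node cells were surface-stained with anti-CD4 PE, then fixed and permeabilised. They were stained with FITC anti-IL-17 and analysed by flow cytometry, three mice, mean ± SD.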

For assay [10], the species on record is Mus musculus. The assay can be described thus: Downregulation of IFN-gamma expression in K14-VEGF transgenic mouse model of psoriasis at 0.05% applied tropically over lesion for 29 days by ELISA. Format: functional, organism-based. The gist of the method: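 K14-VEGF mice were treated for 29 days with 0.05% cream or vehicle, n=3 each. At termination, blood was held at 4 °C for 12 h and then centrifuged. Plasma IFN-γ and IL-17 were measured by ELISA, mean ± SD.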

Structures are written as SMILES. Activity calls are given as the source filed them. The rule behind the calls is not given here.

From ChEMBL document CHEMBL4428067, “Drug Discovery against Psoriasis: Identification of a New Potent FMS-like Tyrosine Kinase 3 (FLT3) Inhibitor, 1-(4-((1H-Pyrazolo[3,4-d]pyrimidin-4-yl)oxy)-3-fluorophenyl)-3-(5-(tert-butyl)isoxazol-3-yl)urea, That Showed Potent Activity in a Psoriatic Animal Model” (J Med Chem, 2016) come the findings set out here.

Regarding `CC(C)(C)c1cc(NC(=O)Nc2ccc(Oc3ncnc4[nH]ncc34)c(F)c2)no1`, the Activity is 4.63% in [1], 89.5% in assay [6], 2.1% in [7] and 3.22% in assay [8]. Moreover, the inhibition result in assay [2] and in [3] was “Active” in each case. For the same compound, the outcome in [4], in assay [5], in assay [9] and in assay [10] was Active.
